ChEMBL document CHEMBL4513216, “Probing the Open Global Health Chemical Diversity Library for Multistage-Active Starting Points for Next-Generation Antimalarials” (ACS Infect Dis, 2020)

experiment: Toxicity liver stage against HepG2, at 10uM; format: cell-based; set-up: test concentration 10 uM, cell line HepG2-A16-CD81EGFP; conditions: human, HepG2-A16-CD81EGFP cells; read-out: INHIBITION
Summary of the method: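 Uninfected HepG2-A16-CD81EGFP cells, 3 × 10^3 per well, 1536-well, plated on prespotted compound at 10 μM final, parasite-free screening media added to match infected plates; puromycin 10 μM positive, DMSO 0.5% negative; run in parallel with 48 h PbLuc assay at 37 °C, 5% CO2; viability by CellTiter-Glo luminescence, normalized to controls.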

Structure (SMILES)	cytotoxicity at 10 µM [%]
Cc1nc(CSCCC(=O)Nc2cccc(N3CCNC3=O)c2)cs1	5.31
Cc1nccn1C1CCCN(C(=O)c2cc(O)nc3ccccc23)C1 (stereo unspecified)	-6.9
Cc1cc(CN2CCN(CC(O)c3cccc(F)c3)CC2)no1 (stereo unspecified)	-12.2
Cc1nc(C(Cc2ccsc2)NC(=O)CN2CCOCC2)sc1C (stereo unspecified)	2.7
Cn1c(NCC(O)c2ccc(F)cc2F)c(C#N)c(=O)n(C)c1=O (stereo unspecified)	-10.9
CC(C)OC(C)c1nnc(SCC(=O)O)n1-c1ccc(F)cc1F (stereo unspecified)	-11.6
Cc1ccc(CN2CCc3c(nnn3C)C2COCc2ccccc2)s1 (stereo unspecified)	-110
CS(=O)(=O)CCCNC1(c2cccc(Cl)c2)CCCC1	0.245
Cc1ccc(N2CC[C@]3(O)CCN(CCN4CCCC4=O)C[C@@H]3C2)nn1	-10.1
CC(C)(CNC(=O)C(C)(C)Oc1ccc2c(c1)CCCC2=O)C(N)=O	-2.25
c1ccc(C2CCCN(c3cncc(-n4cccn4)n3)CC2)cc1 (stereo unspecified)	48
CC(OCC(F)(F)F)C(=O)NCCN(C)C (stereo unspecified)	-3.17
O=C(Cn1ccc2ccccc21)NCc1cc(N2CCOCC2)ncn1	4.44
CCOCc1nc(N2CCOCC2)sc1C(=O)NCc1ccco1	1.64
Cc1ccccc1CC1(CO)CCCN(c2ncnc3sccc23)C1 (stereo unspecified)	27.5
COc1ccc(C(=O)COc2coc(CN3CCSCC3)cc2=O)cc1	8.13
CC(=O)N1CCCN(C(=O)NCCNc2cnccn2)CC1	-2.28
Cc1nn(C)c(Cl)c1C1CCCN1Cc1ccccn1 (stereo unspecified)	-0.459
CC(C)C(NC(=O)N1CCS(=O)(=O)CC1)c1ccccc1Cl (stereo unspecified)	13.3
COCC(=O)N1CCC2(CC1)CN(CC1CC1)c1ccc(F)cc12	-103
CCCc1noc(CNc2ccc(C(=O)N3CCCC3)cc2C)n1	-2.83
CN(Cc1nnc2n1CCC2)C(=O)Cc1ccc2c(c1)CCC2	-15.5
CC(C)(C)c1cn(CC2CCCN(c3cnc4ccccc4n3)C2)nn1 (stereo unspecified)	42.9

Structure (SMILES)	cytotoxicity at 10 µM [%]
CS(=O)(=O)Cc1ccc(C(=O)NCC2Cc3ccccc3O2)cc1 (stereo unspecified)	6.6
Cc1nc(CN2Cc3cn(C)nc3C(COCC3CC3)C2)cs1 (stereo unspecified)	-68.9
CN(Cc1ccc(N2CCCCC2)cc1)Cc1noc(C(C)(C)C)n1	12.5
Cn1ccnc1C(=O)N1CCC2(CCN2Cc2ccc(F)cc2)C1 (stereo unspecified)	-97
CC(=O)c1ccc(NC(=O)NC(C(=O)N(C)C)C(C)C)cc1 (stereo unspecified)	-5.55
CCSCCC(C)N(C)C(=O)c1ccc(C)o1 (stereo unspecified)	-3.75
O=C(CCn1ccc(=O)[nH]c1=O)N1CCC(Oc2ccccn2)CC1	-1.47
CS(=O)(=O)CCOCCNc1ccc(C#N)cc1F	-3.34
Cc1cc(C2CCCN2c2ncc(C(N)=O)cc2Cl)no1 (stereo unspecified)	-4.57
Cc1cnn(CC2CCCN2CC(=O)N(C)Cc2cnn(C)c2)c1 (stereo unspecified)	8.92
O=C(CCc1ccccc1)N1CCCCC1C1OCCO1 (stereo unspecified)	-45.1
Cc1ccc(CN2Cc3nccn3CC(CN(C)C)C2)s1 (stereo unspecified)	-82.4
COc1ccc(C(C(=O)O)N2CCN(C3CCCCC3)CC2)cc1OC (stereo unspecified)	-4.89
Cc1nc2c(c(N3CCCC(OCc4ccccn4)C3)n1)CCNCC2 (stereo unspecified)	0.383
FC(F)(F)Cn1ccnc1CNCC1CCCN1c1cccnn1 (stereo unspecified)	-26.6
CCc1nnc(C(C)N2CCN(CCC(=O)NC3CC3)CC2)o1 (stereo unspecified)	16
Cc1cc(C)n(-c2ccc(C(C)NS(N)(=O)=O)cc2)n1 (stereo unspecified)	-7.76
COCCC(=O)N1CC2(CCN(Cc3cccc(Cl)c3)CC2)C1	5.63
COc1cc(O)ccc1CN1CCN(C2CCc3ccccc3C2)CC1 (stereo unspecified)	-1.33
CC1=Nc2c(c(=O)[nH]n2C2CCCCC2)C(c2ccc(C(=O)O)cc2)S1 (stereo unspecified)	-7.92
c1cnc(N2CCC3(CCN(CC4CCOC4)CC3)C2)nc1 (stereo unspecified)	-5.56
O=C(NCc1ccccc1Cn1cncn1)C1CCCCC1	-2.06
CCOCC1CN(C(=O)c2ccoc2C)Cc2cnn(C)c21 (stereo unspecified)	-2.48

Structure (SMILES)	cytotoxicity at 10 µM [%]
CC(C(=O)N1CCN(CCOc2ccccc2)CC1)n1cc(Cl)cn1 (stereo unspecified)	10.4
Cc1nc(C2CCCN(C(=O)CN3CCCNC3=O)C2)sc1C (stereo unspecified)	10.4
COc1cccc(CN(C)Cc2nc(C(C)C)no2)c1	-43.6
COc1ccc(-c2cn3c(n2)CO[C@@H](CNCc2nccn2C)C3)cc1	-0.765
COC(=O)Cn1c(=O)[nH]c2cn(-c3ccc(F)cc3)c(=O)n21	1.09
CCn1ccnc1CN1CCN(Cc2ccccn2)CC1C (stereo unspecified)	14.3
COc1ccc(NC(=O)CSc2nc(C)cc(C)n2)cn1	-0.384
O=C(CCN1CCc2ccccc21)N1CC(C(=O)N2CCOCC2)C1	-26.7
CC1(C)CC(N2CCN(C3CCCC3)C(CCO)C2)CC(C)(C)C1 (stereo unspecified)	-7.19
N#CCc1cccc(C(=O)N2CCN(CC(O)c3ccccc3)CC2)c1 (stereo unspecified)	-10.7
CN(Cc1ccc(F)cc1)Cc1cc2c(cc1Br)OCCO2	-138
COC(=O)c1cc(NCC(=O)NC(N)=O)cc(C(F)(F)F)c1	-1.06
Cc1nn(C)c(C)c1CN(C)C(=O)c1cccc(CCC(C)(C)O)c1	3.13
CCOc1ccc(C#N)cc1NCC(=O)NC(=O)NC	-8.35
CC(C)N(C)C(=O)c1ccc(Cl)c(NC(=O)COCC2CC2)c1	6.14
CN1CC2(CCN(Cc3ncc[nH]3)CC2)CC1=O	-1.52
Cc1cccc(CN2CC[C@H]3O[C@H](C(=O)Nc4cnccn4)CC[C@H]32)n1	-144
CCc1noc(C(C)N2CCCN(Cc3noc(C4CC4)n3)CC2)n1 (stereo unspecified)	-6.87
COc1ccc(CNC(C)c2cccc(Br)c2)c(OC)c1OC (stereo unspecified)	9.75
COc1ccccc1CNC1(CCO)CCOCC1	20.5
CCc1nnc(CN(C)Cc2cccc(C(=O)Nc3nccs3)c2)o1	-2.97
Cc1cc(-n2cncn2)ccc1C(=O)N(CC(F)(F)F)C(C)C	-3.72
CC(C)N1[C@H](Cn2cccn2)C[C@@H]2CN(C3CCOCC3)CC[C@@H]21	3.92

Structure (SMILES)	cytotoxicity at 10 µM [%]
CC(=O)N1CC2(CCCCN2Cc2ccc(Cl)cc2)Cc2ccccc21 (stereo unspecified)	14.5
Cn1cnnc1C1CCN(C(=O)CCCOc2ccccc2)CC1	-7.62
COC[C@@]12CCO[C@@H]1CCN(C(=O)Cc1ccc(C)cc1)C2	1.47
COc1ccc2c(c1)[nH]c1c(N(C)CC3OCCO3)ncnc12	18.2
c1cncc(C[C@H]2[C@H](N3CCOCC3)CCN2Cc2cccs2)c1	8.34
O=S1(=O)NC(C2CCCN(S(=O)(=O)N3CCCC3)C2)=Nc2ccccc21 (stereo unspecified)	2.17
Cc1cc(C)cc(N2CCN(Cc3cccc(CCN)c3)CC2=O)c1	3.32
O=C1COc2ccc(Cl)cc2CN1CC1CC1	-9.2
CN(C)C(C)(C)CNCc1cn(C)nc1-c1cccnc1	11.8
CC(C)CCN1CC2(CCN(C(=O)C3(C)CCCCO3)CC2)OC1=O (stereo unspecified)	-14.4
O=C(Cc1cccc(F)c1)NCCNc1ncccn1	-6.71
COc1ccc(CN2C[C@@H]3CN(Cc4cccnc4)CCO[C@@H]3C2)cc1	10.3
Cc1nc(CN2CCOC(Cn3cncn3)C2)nc2ccccc12 (stereo unspecified)	-0.241
CN1CCC2(Cc3ccccc3CN(C(=O)CCN)C2)C1 (stereo unspecified)	0.17
O=C(C1CCCN1Cc1nc(-c2ccco2)no1)N1CCSCC1 (stereo unspecified)	-5.8
Cc1nc(-c2ccsc2)ccc1C(=O)NCCCN1CCOCC1	-13.9
Cc1ccsc1CNC(=O)c1ccc(N2CCNC2=O)cc1	1.79
N#Cc1cccc(N2CCCC3(CN(C(=O)NC4CC4)CCO3)C2)c1 (stereo unspecified)	12.1
CC(C)NC(=O)C1c2c(ncn2C(C)C)CCN1Cc1ccccc1 (stereo unspecified)	0.167
O=C1O[C@@H]2CN(CCc3ccccc3)C[C@@H]2N1CCCN1CCOCC1	-3.2
CCN(CC)C(=O)c1ccc(CNc2cncc(-n3cccn3)n2)cc1	7.18
CCn1c(CN2CCOC(Cn3cccn3)C2)nc2c(F)cccc21 (stereo unspecified)	-3.43
Cc1cn2nc(N3CCCC3Cn3cccn3)sc2n1 (stereo unspecified)	-18.1

Structure (SMILES)	cytotoxicity at 10 µM [%]
CN1CCCC1CNC(=O)CCOc1ccc(Br)cc1 (stereo unspecified)	-16.9
Cc1cc(C(F)(F)F)nc(CCNc2nc(C)nc3sccc23)n1	9.46
COCCNC(=O)C1CN(C(N)=O)Cc2ccnn2C1 (stereo unspecified)	0.0039
Cc1csc(N2CCCN(C(=O)c3nccnc3N)CC2)n1	-2.42
Cc1cncc(C2CCN(Cc3cnc(C)nc3)CC2)n1	5.38
FC(F)(F)CN1CCC(CCNc2ncccn2)CC1	-3.94
CCn1nc(C(C)C)cc1C(=O)NCCCOC	-14.7
CCc1ccc(C(=O)N2CCCCC2CNS(C)(=O)=O)o1 (stereo unspecified)	-0.95
CC(C)CN1CC[C@@H]2[C@H](CC1)N(S(C)(=O)=O)CCS2(=O)=O	2.05
COc1cc(CN2CC(=O)N(c3ccc(C)cc3)CC2C)cc(OC)c1 (stereo unspecified)	1.28
Cc1csc(N2CCN(C(=O)Cc3ccsc3)CC2)n1	2.68
COc1cc(-n2cccc2)c(Cl)cc1C(=O)NS(C)(=O)=O	0.872
CS(=O)(=O)N1CCC(C(=O)N2CCOc3ccccc32)CC1	-0.595
CC(C)CNC(=O)CNc1c(NCc2ccncc2)c(=O)c1=O	-4.44
COc1ncccc1CNCc1c(C)nn(C)c1N1CCOCC1	-11.1
CCN(CC)C(CNS(=O)(=O)NCc1ccccc1)c1ccco1 (stereo unspecified)	1.53
Cc1noc(C)c1CN1CCCC2(CCN(C(=O)C3CC3)C2)C1 (stereo unspecified)	2
COCCN1CC2(CCCN(C(=O)CCCc3cccs3)C2)CCC1=O (stereo unspecified)	-8.5
CNc1cccc(C2CCCN(C(=O)c3ccn(C)n3)C2)n1 (stereo unspecified)	-13.4
